# Measured values as given in ChEMBL document CHEMBL4513216, “Probing the Open Global Health Chemical Diversity Library for Multistage-Active Starting Points for Next-Generation Antimalarials” (ACS Infect Dis, 2020).
# Assay: Toxicity liver stage against HepG2, at 10uM
# Format: cell-based
# Design: test concentration 10 uM, cell line HepG2-A16-CD81EGFP
# Conditions: human, HepG2-A16-CD81EGFP cells; read-out: INHIBITION
# In short: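 Uninfected HepG2-A16-CD81EGFP cells, 3 × 10^3 per well, 1536-well, plated on prespotted compound at 10 μM final, parasite-free screening media added to match infected plates; puromycin 10 μM positive, DMSO 0.5% negative; run in parallel with 48 h PbLuc assay at 37 °C, 5% CO2; viability by CellTiter-Glo luminescence, normalized to controls.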
row,SMILES,cytotoxicity at 10 µM [%]
1,O=c1c(Cc2ccccc2)c(O)ccn1Cc1ccco1,5.01
2,O=C(CSC1CCCC1)N1CCN(C(=O)C2CC2c2cccs2)CC1 (stereo unspecified),4.48
3,CCN(CC)CCN1CCO[C@H]2[C@@H](OCc3ccccn3)CC[C@@H]21,-7.66
4,Cc1ccc(CN2CCOC3(CCCN(C(=O)c4ccco4)C3)C2)o1 (stereo unspecified),-3.27
5,O=C(Cn1cc(-c2ccccc2)ncc1=O)Nc1nc(C2CC2)n[nH]1,6.2
6,COCCN1C[C@@H]2CN(C(=O)[C@H]3CCCO3)C[C@@H]2C1=O,5.82
7,CCc1ccccc1NC(=O)CCc1cnn(C)c1,8.66
8,CCN(Cc1nonc1C)C(=O)c1cnccn1,-4.04
9,CCN(CC)C(=O)c1nnsc1-c1ccc(Cl)cc1,2.74
10,CCN(Cc1cscn1)CC1(C)Cc2c(N)nc(N)nc2O1 (stereo unspecified),3.35
11,Fc1ccc(F)c(CN2CCC(c3cnccn3)CC2)c1,-1.61
12,c1cnc2[nH]c(C3CCCC3)c(CN3CCOCC3)c2c1,-1.06
13,CC(C)C(=O)N1CCCC(c2cncc(Oc3cccnc3)n2)C1 (stereo unspecified),-2.83
14,CN1CCC2(Cc3ccccc3CN(C(=O)Cc3cccc(Cl)c3)C2)C1 (stereo unspecified),6.91
15,COC(=O)c1ccc(C)c(N2CCNC2=O)c1,9.81
16,CCc1nc(CS(=O)(=O)Cc2noc(C3CC3)n2)cs1,-7.38
17,Cc1ccc(C2CSCCN2CCS(C)(=O)=O)cc1 (stereo unspecified),-8.3
18,Cc1cn2c(n1)CCC(NC(=O)c1ccc(OCC3CC3)nc1)C2 (stereo unspecified),-9.47
19,O=C(CNc1nc(C(F)(F)F)cs1)N1CCc2sccc2C1,15.1

row,SMILES,cytotoxicity at 10 µM [%]
1,Oc1cccc(CNCCC2CCCO2)c1 (stereo unspecified),4.08
2,Cc1csc(N2CCN(Cc3ccccn3)CC2)n1,6.14
3,O=C(C1CCOC1)N1CCN(CC(F)(F)F)c2ccccc21 (stereo unspecified),-5.74
4,Cc1nn2cccnc2c1C(=O)NCc1ccccc1OC1CCC1,-46.4
5,COc1ccc(N2CCC(NS(=O)(=O)N(C)C(C)C)CC2)cc1,6.62
6,COCCN(C)C(=O)NCCc1coc(-c2ccc(C)cc2)n1,8.13
7,FC(F)(F)Oc1ccc(CN2CCCC(n3cncn3)C2)cc1 (stereo unspecified),-14.4
8,CC(=O)c1cccc(OC(C)C(=O)Nc2cnn(CCN(C)C)c2)c1 (stereo unspecified),3.45
9,Cc1ccc(C(NC(=O)CN2CCc3cncnc3C2)C2CC2)cc1 (stereo unspecified),9.31
10,CCc1nc(CNC2CCN(c3ccc(OC)cc3)CC2)cs1,-12.8
11,Cc1cc(C)c(CNC(=O)N2CCNC(=O)C2)c(=O)[nH]1,-0.535
12,Cc1nc(-c2ccc(NCCc3ccc(O)cc3)nc2)[nH]c(=O)c1C,20.5
13,COc1ccccc1N1CCC(CNC(=O)CN2CSCC2=O)C1 (stereo unspecified),-1.33
14,Cc1ccoc1CNC(C)c1nnc2n1CCCC2 (stereo unspecified),-12.6
15,Cc1cnc(CNC2CCc3nc(C(C)C)nn3C2)cn1 (stereo unspecified),4.93
16,CC(C)c1noc(CN(CCC2CCCCC2)CC(N)=O)n1,2.94
17,CC(=O)N1CCC(CCNC(C)c2cc(F)cc(F)c2)CC1 (stereo unspecified),-0.988
18,Cc1nc2cc(C(=O)N(CCC#N)CCC#N)ccc2n1C,-3.91
19,CCN(C)S(=O)(=O)NCC1(c2cccc(Br)c2)CC1,10.7

row,SMILES,cytotoxicity at 10 µM [%]
1,N#CCCN1CCC(=Cc2ccccc2)CC1,-2.75
2,CCc1nonc1NC(=O)C(C)Oc1ccccc1F (stereo unspecified),12
3,C=C(C)CN1CCC(c2n[nH]c(C3CC3)n2)CC1,-1.92
4,Cc1nc(NC(=O)C2CCCN(C(N)=O)C2)sc1-c1ccccc1 (stereo unspecified),9.31
5,CC(C)(C)[S+]([O-])CCNC(=O)c1cccc2ncccc12 (stereo unspecified),-45.1
6,COc1cccc(CC2CCCN2CCCC#N)c1 (stereo unspecified),-43.7
7,CN(CC1CCN(CCO)CC1)CC(O)c1ccc(F)cc1 (stereo unspecified),-52.8
8,O=C(NCC1CCOC1)N1CCN(c2ncccn2)CC1 (stereo unspecified),-39.8
9,Cc1ccc2[nH]c(CN3CC[C@@H](N4CCN(C)CC4)[C@H](O)C3)c(C)c2c1,-7.34
10,COc1ccc(Cc2ncc3c(n2)CN(C(=O)C(C)(C)C)C3)cc1,-1.1
11,COc1cc2c(cc1-c1nc3c(cnn3C(C)C3CC3)[nH]1)OCO2 (stereo unspecified),4.82
12,CC(C)CC(C)NC1CCN(c2cccc(-c3cscn3)c2)CC1 (stereo unspecified),-56.8
13,CN1C[C@@H](n2cnc(-c3ccccc3)c2-c2ccccn2)C[C@H]1C(=O)O,0.322
14,CS(=O)(=O)CC1CCCN(c2ncnc3c2Cc2ccccc2OC3)C1 (stereo unspecified),-7.41
15,CSCC[C@@H](CO)Nc1nc(-c2ccccn2)nc2c1c(C)nn2C,2.7
16,O=C(NCc1cccc(F)c1F)c1cc(CN2CCCC(O)C2)on1 (stereo unspecified),-45.9
17,CN(C)C(=O)c1ccc(-c2cccc3c2CCNC3)cc1,-2.31
18,CC(C)C1CN(c2cccc(C#N)n2)CCCN1CC1CC1 (stereo unspecified),-6.55
